This is an account of results in publication PMC7101055 (ACS Chemical Neuroscience, 2020).

“Also recorded” adds a separate entry of the source. Read-outs that look alike come from different tables or passages of the source.

The conditions of data set [1]: pH 7.2; cited from earlier work.
Data set [2] in a line: UV-vis spectra in KMOPS buffer pH 7.2. The data set is classed as physicochemical. As to conditions: for ε365 / ε405: 0.1 mM in KMOPS buffer; for ε365: 365 nm; for ε405: 405 nm; for λmax: 0.1 mM solution in KMOPS buffer.
The nature of the next data set: 2-photon excitation. The data set is classed as physicochemical. The settings on record: excitation at 740 nm, KMOPS buffer pH 7.2. Put shortly: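 Two-photon uncaging of test compound in KMOPS buffer (100 mM KCl and 10 mM MOPS, brought to pH 7.2 with KOH), with excitation at 740 nm.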
A short description of data set [3]: 1PE photolysis at 365 and 405 nm. Format: physicochemical. As to conditions: for Φu(365) quantum yield of photolysis / sensitivity (ε365Φu): 365 nm; for Φu(365) quantum yield of photolysis / Φu(405) quantum yield of photolysis: 0.1 mM in KMOPS buffer; for Φu(365) quantum yield of photolysis / sensitivity (ε365Φu) / Φu(405) quantum yield of photolysis / sensitivity (ε405Φu): pH 7.2; for sensitivity (ε365Φu) / sensitivity (ε405Φu): KMOPS buffer; for Φu(405) quantum yield of photolysis / sensitivity (ε405Φu): 405 nm; for yield of DA or sulpiride released (365 nm): photolysis at 365 nm; for yield of DA or sulpiride released (365 nm) / yield of DA or sulpiride released (405 nm): measured by HPLC, KMOPS pH 7.2; for yield of DA or sulpiride released (405 nm): photolysis at 405 nm. In short, it runs like this: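 Test compound at 0.1 mM in KMOPS buffer (100 mM KCl, 10 mM MOPS, adjusted to pH 7.2 with KOH), irradiated with one-photon light. Released dopamine quantified by HPLC to give chemical yield.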

Data set [4] is described as follows: Spontaneous hydrolysis in the dark, buffer, by HPLC. The settings on record: 100-μM solution in KMOPS buffer pH 7.2, HPLC. The data set is classed as physicochemical.
For a further data set, the system named is D2 receptor. As to conditions: cited from earlier work.
The target of data set [5] is T1, D2 receptors on substantia nigra dopamine neurons (Mus musculus, UniProt P61168). Format: cell-based.
Data set [6] has as its target T1, D2 receptors on substantia nigra dopamine neurons. Format: cell-based. The settings on record: CyHQ-sulpiride 5 μM, 1 s flash; quinpirole 300 nM or dopamine 1 μM.
The next data set addresses human D2 receptors. The settings on record: cited from earlier work.
A further data set has as its target rat D2 receptors. As to conditions: cited from earlier work.

As a reminder, the Ki is a measure of affinity in units of concentration, obtained from inhibition or displacement.

T1 sequence (P61168 whole entry): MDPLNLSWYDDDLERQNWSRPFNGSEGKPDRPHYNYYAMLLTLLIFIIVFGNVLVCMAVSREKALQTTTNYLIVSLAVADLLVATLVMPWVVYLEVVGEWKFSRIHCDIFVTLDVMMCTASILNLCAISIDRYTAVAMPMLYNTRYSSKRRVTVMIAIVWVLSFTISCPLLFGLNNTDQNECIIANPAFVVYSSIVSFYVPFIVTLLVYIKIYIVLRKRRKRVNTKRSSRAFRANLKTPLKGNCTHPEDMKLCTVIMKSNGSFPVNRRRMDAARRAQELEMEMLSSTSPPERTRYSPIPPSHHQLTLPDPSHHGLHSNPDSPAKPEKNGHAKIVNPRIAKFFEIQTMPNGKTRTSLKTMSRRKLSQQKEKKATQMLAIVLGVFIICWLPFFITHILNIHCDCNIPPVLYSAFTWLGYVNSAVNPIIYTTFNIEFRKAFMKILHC

As for `COc1cc(C(Oc2ccc(CNC(=O)CCCC/C=C/C(C)C)cc2OC)C(=O)O)c([N+](=O)[O-])cc1OC` (stereo not drawn), the “decomposition in the dark in 24 h” value in [1] was 1.7%.
In data set [2], `N#Cc1c(O)ccc2ccc(COc3ccc(CCN)cc3OCc3ccc4ccc(O)c(C#N)c4n3)nc12` [(CyHQ)2-O,O-DA, 2,2′-(((4-(2-Aminoethyl)-1,2-phenylene)bis(oxy))bis(methylene))bis(7-hydroxyquinoline-8-carbonitrile)] showed a ε365 of 5480 M^–1 cm^–1, a ε405 of 324 M^–1 cm^–1 and a λmax of 364 nm. Also, in “2-photon excitation”, the “δu 2-photon uncaging action cross-section” value stood at 0.12 GM. In data set [3], the “Φu(365) quantum yield of photolysis” value came out at 0.19, the “sensitivity (ε365Φu)” value is recorded as 1044, the “Φu(405) quantum yield of photolysis” value is 0.19 and the “sensitivity (ε405Φu)” value is given as 61. Besides, in [3], the “yield of DA or sulpiride released (365 nm)” value stood at 16% and the “yield of DA or sulpiride released (405 nm)” value is recorded as 15%. Further, in data set [3] (range over 365 and 405 nm photolysis), the “chemical yield of dopamine” value was 15–16%. In addition, the photochemical quantum yield in data set [3] (wavelength not stated in the sentence (1PE)) is recorded as 0.19. For the same compound, the “dark stability: no spontaneous hydrolysis in the dark observed within the time given” value in data set [4] turned out to be 100 h.
For `NCCc1ccc(O)c(O)c1` [dopamine], the koff with D2 receptor was 1.69 min^–1. Also, the “rise time of current from 10 to 90% of the peak” value in data set [5] (iontophoretically applied dopamine (1 M, 10 ms 100 nA pulse)) worked out at 270 ms; in data set [5] (synaptically released dopamine (IPSC, single stimulation)) it was 141 ms. For the same compound, the “time constant of decay τ of D2 current after CyHQ-sulpiride photolysis” value in data set [6] is 307 ms.
As for `CCN1CCCC1CNC(=O)c1cc(S(N)(=O)=O)ccc1OC` (stereo not drawn) [sulpiride], the Ki was 9.4 nM at human D2 receptors and 6.9 nM on rat D2 receptors. Moreover, the “effect on CyHQ-O-DA flash response” value in data set [5] (sulpiride 500 nM, CyHQ-O-DA 150 μM) is “all response was blocked”. The “reversal of the dark current produced by CyHQ-O-DA” value in [5] (sulpiride 1 μM, CyHQ-O-DA 1 mM in the dark) is “unable to fully reverse the effect”.
In [2], “(8-Cyano-7-hydroxyquinolin-2-yl)methyl(3,4-dihydroxyphenethyl)carbamate [CyHQ-N-DA]” came in with a ε365 of 6700 M^–1 cm^–1, a ε405 of 251 M^–1 cm^–1 and a λmax of 364 nm. Also, the “δu 2-photon uncaging action cross-section” value in the data set “2-photon excitation” is reported as “did not photolyze through 2PE; also recorded: n.p. ^c”. Also, in [3], the “Φu(365) quantum yield of photolysis” value stood at 0.19, the “sensitivity (ε365Φu)” value was determined as 1283, the “Φu(405) quantum yield of photolysis” value worked out at 0.20 and the “sensitivity (ε405Φu)” value is on record as 50. Moreover, in data set [3], the “yield of DA or sulpiride released (365 nm)” value was 60% and the “yield of DA or sulpiride released (405 nm)” value is 49%. In data set [4], the “dark stability: no spontaneous hydrolysis in the dark observed within the time given” value was determined as 24 h.
